Experimental data: ChEMBL document CHEMBL4325904 (Eur J Med Chem, 2019)
pIC50: −log10 of the molar value. Blank lines part the entries; values can stand above or below the molecule they belong to. Calls of active or inactive are those of the source. The calls are words filed in the database; no cut-off is given here.

How the values were obtained:
Histone deacetylase 1 = Histone deacetylase 1 (Homo sapiens, UniProt Q13547); experiment: Inhibition of recombinant full length C-terminal FLAG/His-tagged human HDAC1 (1 to 482 residues) expressed in sf21 cells using RHK-K(Ac)-AMC as substrate by fluorimetric assay
Sequence of Histone deacetylase 1 (Q13547 whole entry, the tested form may be a part): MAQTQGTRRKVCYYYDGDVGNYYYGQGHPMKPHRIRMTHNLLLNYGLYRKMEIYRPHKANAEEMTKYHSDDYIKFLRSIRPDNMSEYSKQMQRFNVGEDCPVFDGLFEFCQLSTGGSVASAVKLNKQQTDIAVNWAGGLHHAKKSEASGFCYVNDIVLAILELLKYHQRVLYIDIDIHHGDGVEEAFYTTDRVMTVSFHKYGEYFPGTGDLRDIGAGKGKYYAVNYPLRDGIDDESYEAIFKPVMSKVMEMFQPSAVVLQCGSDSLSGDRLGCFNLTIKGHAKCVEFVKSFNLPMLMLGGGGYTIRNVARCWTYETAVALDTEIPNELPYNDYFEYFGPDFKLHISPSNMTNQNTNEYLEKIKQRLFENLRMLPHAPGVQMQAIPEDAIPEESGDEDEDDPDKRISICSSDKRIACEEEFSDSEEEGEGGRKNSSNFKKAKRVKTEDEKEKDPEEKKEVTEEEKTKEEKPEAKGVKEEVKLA

[1] = target: Histone deacetylase 3/Nuclear receptor corepressor 2 (HDAC3/NCoR2) (Homo sapiens, UniProt O15379); type: cell-based
Sequence of Histone deacetylase 3/Nuclear receptor corepressor 2 (HDAC3/NCoR2) (O15379 whole entry, the tested form may be a part): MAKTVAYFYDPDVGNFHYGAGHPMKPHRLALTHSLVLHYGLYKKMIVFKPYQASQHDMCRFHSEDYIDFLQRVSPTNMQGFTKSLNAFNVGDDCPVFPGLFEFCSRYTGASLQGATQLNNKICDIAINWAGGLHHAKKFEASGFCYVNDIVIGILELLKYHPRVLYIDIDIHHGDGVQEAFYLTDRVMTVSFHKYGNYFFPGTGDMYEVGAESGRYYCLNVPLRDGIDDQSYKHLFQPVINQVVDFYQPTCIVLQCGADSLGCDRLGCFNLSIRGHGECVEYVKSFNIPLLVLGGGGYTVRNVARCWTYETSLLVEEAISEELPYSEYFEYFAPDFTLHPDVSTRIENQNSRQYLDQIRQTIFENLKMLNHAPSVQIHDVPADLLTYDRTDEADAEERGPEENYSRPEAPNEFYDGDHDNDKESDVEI
Sequence of Histone deacetylase 3/Nuclear receptor corepressor 2 (HDAC3/NCoR2) (Q9Y618 whole entry, further chain, the tested form may be a part): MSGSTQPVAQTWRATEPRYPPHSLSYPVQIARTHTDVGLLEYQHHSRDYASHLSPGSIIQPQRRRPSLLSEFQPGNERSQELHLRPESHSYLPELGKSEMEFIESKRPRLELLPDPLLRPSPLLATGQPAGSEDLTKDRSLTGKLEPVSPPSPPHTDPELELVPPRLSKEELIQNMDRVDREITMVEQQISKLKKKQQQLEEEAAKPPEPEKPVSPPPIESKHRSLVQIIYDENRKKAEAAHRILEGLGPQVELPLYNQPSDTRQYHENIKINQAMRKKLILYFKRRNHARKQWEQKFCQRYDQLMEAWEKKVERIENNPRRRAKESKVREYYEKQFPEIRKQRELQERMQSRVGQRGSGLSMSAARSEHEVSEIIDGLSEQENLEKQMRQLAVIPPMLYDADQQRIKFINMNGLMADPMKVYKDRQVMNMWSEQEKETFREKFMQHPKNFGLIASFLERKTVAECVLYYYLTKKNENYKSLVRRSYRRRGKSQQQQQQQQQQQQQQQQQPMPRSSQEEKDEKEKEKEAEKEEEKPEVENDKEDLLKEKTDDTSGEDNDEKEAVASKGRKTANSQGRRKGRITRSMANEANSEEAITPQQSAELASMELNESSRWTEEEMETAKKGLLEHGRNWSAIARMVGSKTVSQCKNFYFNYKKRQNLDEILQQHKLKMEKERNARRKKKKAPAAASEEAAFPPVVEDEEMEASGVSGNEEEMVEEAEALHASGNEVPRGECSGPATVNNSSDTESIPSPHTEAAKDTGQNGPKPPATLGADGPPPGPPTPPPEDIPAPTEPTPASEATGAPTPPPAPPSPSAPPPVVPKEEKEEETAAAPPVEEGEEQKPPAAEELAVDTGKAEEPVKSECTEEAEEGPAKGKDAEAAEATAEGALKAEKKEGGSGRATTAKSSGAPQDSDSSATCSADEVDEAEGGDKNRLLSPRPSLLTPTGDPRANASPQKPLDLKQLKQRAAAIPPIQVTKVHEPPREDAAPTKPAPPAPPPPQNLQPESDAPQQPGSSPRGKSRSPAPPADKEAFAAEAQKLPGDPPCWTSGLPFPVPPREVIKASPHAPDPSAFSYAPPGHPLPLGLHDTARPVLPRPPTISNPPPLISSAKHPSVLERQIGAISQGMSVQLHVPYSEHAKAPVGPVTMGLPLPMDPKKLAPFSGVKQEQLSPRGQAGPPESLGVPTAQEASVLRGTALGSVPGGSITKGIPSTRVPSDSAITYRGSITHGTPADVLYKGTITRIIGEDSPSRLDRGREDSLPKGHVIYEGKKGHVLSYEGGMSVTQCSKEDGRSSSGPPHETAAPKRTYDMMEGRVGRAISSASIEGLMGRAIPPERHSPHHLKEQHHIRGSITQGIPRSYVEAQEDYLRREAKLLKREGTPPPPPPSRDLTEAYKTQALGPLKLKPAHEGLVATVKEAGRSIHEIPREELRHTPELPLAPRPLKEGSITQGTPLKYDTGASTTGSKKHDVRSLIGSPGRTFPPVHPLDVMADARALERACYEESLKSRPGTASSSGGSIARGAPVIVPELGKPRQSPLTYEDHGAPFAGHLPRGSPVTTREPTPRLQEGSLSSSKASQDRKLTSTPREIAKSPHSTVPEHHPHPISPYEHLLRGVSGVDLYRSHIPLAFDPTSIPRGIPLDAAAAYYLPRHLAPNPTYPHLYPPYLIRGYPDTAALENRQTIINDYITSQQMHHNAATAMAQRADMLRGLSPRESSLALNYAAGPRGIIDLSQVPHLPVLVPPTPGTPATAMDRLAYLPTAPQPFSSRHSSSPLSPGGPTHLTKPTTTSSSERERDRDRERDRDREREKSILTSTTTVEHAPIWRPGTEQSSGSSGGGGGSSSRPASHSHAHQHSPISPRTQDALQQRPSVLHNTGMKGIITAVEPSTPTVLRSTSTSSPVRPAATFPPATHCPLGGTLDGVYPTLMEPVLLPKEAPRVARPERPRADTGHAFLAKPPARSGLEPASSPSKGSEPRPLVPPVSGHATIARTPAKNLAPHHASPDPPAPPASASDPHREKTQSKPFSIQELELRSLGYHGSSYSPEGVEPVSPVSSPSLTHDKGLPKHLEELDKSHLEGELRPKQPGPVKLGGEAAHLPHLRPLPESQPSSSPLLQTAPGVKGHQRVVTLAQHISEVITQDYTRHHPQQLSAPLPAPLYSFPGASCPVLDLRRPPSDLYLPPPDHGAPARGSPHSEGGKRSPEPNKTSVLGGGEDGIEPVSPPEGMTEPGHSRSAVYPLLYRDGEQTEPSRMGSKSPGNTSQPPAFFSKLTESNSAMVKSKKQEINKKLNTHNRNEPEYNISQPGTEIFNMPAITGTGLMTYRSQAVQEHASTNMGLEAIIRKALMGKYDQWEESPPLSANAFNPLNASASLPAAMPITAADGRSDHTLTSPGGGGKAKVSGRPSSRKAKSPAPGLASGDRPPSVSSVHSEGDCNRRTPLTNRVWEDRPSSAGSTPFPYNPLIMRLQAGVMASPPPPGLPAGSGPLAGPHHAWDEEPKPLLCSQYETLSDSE

[2] = target: T1, Protein deacetylase HDAC6 (Homo sapiens, UniProt Q9UBN7); experiment: Inhibition of recombinant N-terminal GST-tagged human HDAC6 (1 to 1215 residues) expressed in Baculovirus infected insect cells using RHKK-Ac as substrate by fluorimetric assay
T1 sequence (Q9UBN7 whole entry): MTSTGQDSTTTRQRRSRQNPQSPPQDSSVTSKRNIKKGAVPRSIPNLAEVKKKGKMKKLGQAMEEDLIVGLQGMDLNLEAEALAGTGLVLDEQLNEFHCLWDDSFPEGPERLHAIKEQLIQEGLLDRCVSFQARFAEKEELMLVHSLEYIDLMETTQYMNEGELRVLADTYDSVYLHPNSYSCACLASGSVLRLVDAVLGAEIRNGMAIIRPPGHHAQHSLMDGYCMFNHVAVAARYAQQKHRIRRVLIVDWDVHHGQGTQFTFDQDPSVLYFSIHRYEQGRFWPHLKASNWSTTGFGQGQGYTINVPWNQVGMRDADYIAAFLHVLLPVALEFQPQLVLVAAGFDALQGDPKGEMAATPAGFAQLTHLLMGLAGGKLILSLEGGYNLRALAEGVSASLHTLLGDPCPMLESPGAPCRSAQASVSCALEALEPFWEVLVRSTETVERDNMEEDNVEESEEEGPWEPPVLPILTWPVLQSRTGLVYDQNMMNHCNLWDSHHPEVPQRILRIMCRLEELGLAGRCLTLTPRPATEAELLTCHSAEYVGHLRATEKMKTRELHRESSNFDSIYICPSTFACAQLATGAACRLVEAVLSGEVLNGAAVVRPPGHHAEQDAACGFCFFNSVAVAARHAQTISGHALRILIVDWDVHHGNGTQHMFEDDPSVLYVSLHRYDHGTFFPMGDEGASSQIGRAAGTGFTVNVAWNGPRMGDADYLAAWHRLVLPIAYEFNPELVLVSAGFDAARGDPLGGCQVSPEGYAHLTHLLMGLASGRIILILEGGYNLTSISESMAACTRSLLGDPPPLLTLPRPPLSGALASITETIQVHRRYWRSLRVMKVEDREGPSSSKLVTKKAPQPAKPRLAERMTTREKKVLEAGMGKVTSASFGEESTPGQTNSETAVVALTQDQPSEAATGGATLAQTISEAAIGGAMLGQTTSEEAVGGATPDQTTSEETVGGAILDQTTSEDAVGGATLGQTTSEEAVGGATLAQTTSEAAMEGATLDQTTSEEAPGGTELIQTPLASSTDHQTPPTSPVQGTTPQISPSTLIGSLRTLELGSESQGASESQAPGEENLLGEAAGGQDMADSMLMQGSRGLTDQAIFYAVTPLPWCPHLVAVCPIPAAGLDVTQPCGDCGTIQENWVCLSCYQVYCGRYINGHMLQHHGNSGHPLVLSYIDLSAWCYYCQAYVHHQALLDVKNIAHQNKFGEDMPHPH

Histone deacetylase 8 = target: T2, Histone deacetylase 8 (Homo sapiens, UniProt Q9BY41); experiment: Inhibition of recombinant C-terminal His-tagged human HDAC8 (1 to 377 residues) expressed in Baculovirus infected insect cells using RHK-K(Ac)-AMC as substrate by fluorimetric assay
T2 sequence (Q9BY41 whole entry): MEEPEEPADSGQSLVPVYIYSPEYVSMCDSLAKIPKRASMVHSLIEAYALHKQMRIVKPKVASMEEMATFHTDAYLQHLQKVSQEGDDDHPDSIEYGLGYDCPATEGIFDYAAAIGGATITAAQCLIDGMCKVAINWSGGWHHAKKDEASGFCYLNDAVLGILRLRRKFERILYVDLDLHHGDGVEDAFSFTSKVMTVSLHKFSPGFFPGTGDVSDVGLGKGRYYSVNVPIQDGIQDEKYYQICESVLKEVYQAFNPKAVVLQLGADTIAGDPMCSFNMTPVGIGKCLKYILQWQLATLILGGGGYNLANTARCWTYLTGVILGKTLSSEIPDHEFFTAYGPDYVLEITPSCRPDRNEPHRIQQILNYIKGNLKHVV

Histone deacetylase 11 = target: T3, Histone deacetylase 11 (Homo sapiens, UniProt Q96DB2); experiment: Inhibition of recombinant C-terminal His-tagged human HDAC11 (1 to 347 residues) expressed in Baculovirus infected insect cells using RHKK-Ac as substrate by fluorimetric assay
T3 sequence (Q96DB2 whole entry): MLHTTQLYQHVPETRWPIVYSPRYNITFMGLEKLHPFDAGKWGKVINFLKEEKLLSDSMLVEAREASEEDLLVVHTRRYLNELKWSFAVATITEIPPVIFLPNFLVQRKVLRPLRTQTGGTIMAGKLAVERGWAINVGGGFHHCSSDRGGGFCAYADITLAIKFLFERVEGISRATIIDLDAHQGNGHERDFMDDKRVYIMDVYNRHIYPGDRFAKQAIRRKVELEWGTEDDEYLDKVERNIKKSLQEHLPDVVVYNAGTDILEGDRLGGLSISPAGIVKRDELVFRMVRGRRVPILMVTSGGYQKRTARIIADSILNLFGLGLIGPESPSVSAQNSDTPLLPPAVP

Homo sapiens [3] = species on record: Homo sapiens; experiment: Selectivity ratio of IC50 for recombinant full length C-terminal FLAG/His-tagged human HDAC1 (1 to 482 residues) to IC50 for recombinant N-terminal GST-tagged human HDAC6 (1 to 1215 residues)
Homo sapiens [4] = species on record: Homo sapiens; experiment: Selectivity ratio of IC50 for human recombinant full length C-terminal His-tagged HDAC3 (1 to 428 residues)/N-terminal GST-tagged NCOR2 (395 to 489 residues) to IC50 for recombinant N-terminal GST-tagged human HDAC6 (1 to 1215 residues)
Kasumi 1 = experiment: Antiproliferative activity against human Kasumi-1 cells after 72 hrs by resazurin dye-based assay; type: functional, cell-based; conditions: Kasumi 1, 72 h
Outline: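 KASUMI-1 cells incubated with compounds for 72 hr; viability read with resazurin reagent. IC50 taken as the mean of three experiments, each run in duplicate.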

Danio rerio = experiment: Antiangiogenic activity in zebrafish embryo assessed as effect on blood vessel development at 10 uM administered from 24 to 50 hrs post fertilization for 24 hrs and measured after 72 hrs by alkaline phosphatase assay; type: functional, organism-based
Outline: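 Zebrafish embryos exposed at 10 µM from 24–50 hpf alongside vehicle-only controls; at 72 hpf embryos stained with alkaline phosphatase to visualise blood vessels.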

[5] = target: T1, Protein deacetylase HDAC6; experiment: Inhibition of human HDAC6 using (Z-(Ac)Lys-AMC) as substrate after 90 mins by fluorescence analysis
Homo sapiens [6] = species on record: Homo sapiens; experiment: Selectivity ratio of IC50 for human HDAC1 to IC50 for human HDAC6
[7] = Drug uptake in human A549 cells cytoplasm at 1 uM after 2 hrs by naphthalimide dye-based inverted light fluorescence confocal microscopic analysis; type: ADME, subcellular; conditions: a549, 2 h
Outline: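 A549 cells incubated 2 hours with compound at 1 µM; intracellular distribution imaged by confocal microscopy with 405 nm laser excitation, emission collected at 460–560 nm.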

[8] = Drug uptake in human A549 cells lysosome at 1 uM after 2 hrs by naphthalimide/Lysotracker Deep Red dye-based inverted light fluorescence confocal microscopic analysis; type: ADME, subcellular; conditions: a549, 2 h
[9] = Drug uptake in human A549 cells lysosome at 1 uM after 2 hrs by Lyso-tracker red-based inverted light fluorescence confocal microscopic analysis; conditions: a549, 2 h

Compound: CC(/C=C/C(=O)NO)=C\[C@@H](C)C(=O)c1ccc(N(C)C)cc1
Activity (Danio rerio): Active

Compound: O=C(NO)c1ccc(CNC(=O)c2cc(Cn3c4ccccc4c4ccccc43)on2)cc1
pIC50 [5]: 9.21
Ratio IC50 (Homo sapiens [6]): 490

Compound: Nc1ccccc1NC(=O)CCCCCN1C(=O)c2cccc3c(N4CCOCC4)ccc(c23)C1=O
pIC50 (Histone deacetylase 1): 6.37
pIC50 [1]: 6.54
pIC50 [2]: < 5.00
pIC50 (Histone deacetylase 8): < 5.00
pIC50 (Histone deacetylase 11): 5.09
pIC50 (Kasumi 1): 6.19
Drug uptake [7]: Active
Drug uptake [8]: Active
Drug uptake [9]: Active

Compound: O=C(CCCCCN1C(=O)c2cccc3c(N4CCOCC4)ccc(c23)C1=O)NO
pIC50 (Histone deacetylase 1): 5.84
pIC50 [1]: 6.49
pIC50 [2]: 7.92
pIC50 (Histone deacetylase 8): 5.74
pIC50 (Histone deacetylase 11): 6.54
Ratio IC50 (Homo sapiens [3]): 119
Ratio IC50 (Homo sapiens [4]): 27
pIC50 (Kasumi 1): 6.54
pIC50 [5]: 7.92
Ratio IC50 (Homo sapiens [6]): 120

Compound: O=C(CCCCCN1C(=O)c2cccc3c([N+](=O)[O-])ccc(c23)C1=O)NO
pIC50 (Histone deacetylase 1): 6.20
pIC50 [1]: 5.79
pIC50 [2]: 8.24
pIC50 (Histone deacetylase 8): 6.21
pIC50 (Histone deacetylase 11): 5.99
Ratio IC50 (Homo sapiens [3]): 111
Ratio IC50 (Homo sapiens [4]): 284
pIC50 (Kasumi 1): 6.24

Compound: O=C(CCCCCN1C(=O)c2cccc3cccc(c23)C1=O)NO
pIC50 (Kasumi 1): 6.31
Activity (Danio rerio): Active

Further lines, with some results ahead:

pIC50 (Histone deacetylase 1): 5.62
pIC50 [1]: 6.33
pIC50 [2]: 7.89
pIC50 (Histone deacetylase 8): 5.39
pIC50 (Histone deacetylase 11): 6.72
Ratio IC50 (Homo sapiens [3]): 183
Ratio IC50 (Homo sapiens [4]): 36
Compound: O=C(CCCCCN1C(=O)c2cccc3c(Nc4ccccc4)ccc(c23)C1=O)NO
pIC50 (Kasumi 1): 6.55

pIC50 (Histone deacetylase 1): 5.62
pIC50 [1]: 6.15
pIC50 [2]: 8.01
pIC50 (Histone deacetylase 8): 5.85
pIC50 (Histone deacetylase 11): 5.91
Ratio IC50 (Homo sapiens [3]): 245
Ratio IC50 (Homo sapiens [4]): 72
Compound: CN(Cc1ccccc1)c1ccc2c3c(cccc13)C(=O)N(CCCCCC(=O)NO)C2=O
pIC50 (Kasumi 1): 6.09

pIC50 (Histone deacetylase 1): 6.13
pIC50 [1]: 6.70
pIC50 [2]: < 5.00
pIC50 (Histone deacetylase 8): < 5.00
pIC50 (Histone deacetylase 11): 5.03
Compound: Nc1ccccc1NC(=O)CCCCCN1C(=O)c2cccc3cccc(c23)C1=O
pIC50 (Kasumi 1): 5.96

pIC50 (Histone deacetylase 1): 5.51
pIC50 [1]: 6.26
pIC50 [2]: 7.85
pIC50 (Histone deacetylase 8): 5.39
pIC50 (Histone deacetylase 11): 6.68
Ratio IC50 (Homo sapiens [3]): 219
Ratio IC50 (Homo sapiens [4]): 39
Compound: O=C(CCCCCN1C(=O)c2cccc3c(Nc4cccc(F)c4)ccc(c23)C1=O)NO
pIC50 (Kasumi 1): 6.49
